PTEN del growth = PTEN-deleted cell growth suppression; viability, % at 10 µM; hit rate 1.2% among 140,000; HCT116 PTEN-null viability, CellTiter-Glo, 60 h; active compounds read low;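 active means viability at or below a set limit, 4 SD under the median of all tested compounds, cut at about 3.7% in these data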;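 further: PTEN knockout HCT116 line with beta catenin targeted HCT116 as companion control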
HUVEC prolif 384 = human endothelial cell proliferation inhibition. HUVEC proliferation, CellTiter-Glo luminescence, 72 h; active compounds read low. viability, % at 10 µM (by protocol). hit rate 1.1% among 86,000;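 active means viability at or below 30%; inactive means viability above 30%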
bCat KO growth = beta-catenin-lacking colon tumor cell growth suppression. HCT116 beta-catenin knockout viability, CellTiter-Glo, 60 h; active compounds read low. viability, % at 10 µM. AID 818. hit rate 1.5% among 140,000;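 active means viability at or under a set limit, the compound median less 4 SD, cut at about 6% in these data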
H69AR growth 86K = growth inhibitors of human H69AR lung tumor cells | viability, % at 10 µM | AID 598 | H69AR lung tumor viability, ATP luminescence, 72 h; active compounds read low | hit rate 6% among 85,000;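 active means viability at or below 40%; inactive means viability above 40%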;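 further: multidrug resistant small cell line overexpressing MRP-1 efflux transporter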
Fibroblast inh = blocks proliferation of human lung fibroblasts; LL 47 human lung fibroblast viability, ATP luminescence; active compounds read low; viability, % at 10 µM; hit rate 1.1% among 85,000; AID 719;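 active means viability at or below 50% in the single dose screen; inactive means viability above 50%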;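 further: compound exposure lasted 72 h before the ATP readout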
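Benchmarks: Cell-only wells, no compound | Test system: LL 47 human lung fibroblasts, passage 12 or lower | Input: 1,150 cells/well | Measured by: CellTiter-Glo luminescence measuring cellular ATP | Medium: IMEM, 15% FBS supplement | Schedule: Overnight attachment after seeding, then 72 h compound exposure at 37 °C | Doses: Compound addition at 0.1% DMSO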
A number is an active result; - = inactive; . = no result given. This is one part of a sample in which hits are shown more often than they occur.

SMILES	PTEN del growth	HUVEC prolif 384	bCat KO growth	H69AR growth 86K	Fibroblast inh
O=C(CCCCn1c(=O)[nH]c2ccccc2c1=O)NCCc1c[nH]c2ccccc12	-	-	-	-	-
CN(C)c1ccc(C(=O)c2ccc(N(C)C)c3ccccc23)cc1	-	-	-	35.8	44.1
CCOc1ccc(CN(C)CC(=O)NNC(=O)c2ccc(Cl)cc2)cc1OC	-	.	-	.	.
Cc1sc2ncnc(Sc3nnc4sc5ccccc5n34)c2c1C	-	-	-	35	-
CC1=N/C(=C\c2ccc(OC(C)C)cc2)C(=O)N1c1ccc(C(=O)O)cc1	-	.	-	.	.
COc1cccc(C(=O)Cn2c(=N)n(C)c3ccccc32)c1	-	-	-	-	-
O=C(Nc1ccc(Cl)cc1)Nc1ccccc1C(=O)NCc1ccco1	-	-	-	-	-
Cc1cc2c(=O)n(Cc3ccco3)c(SCC(=O)c3ccc(Cl)s3)nc2s1	-	-	-	13	-
O=C(O)COc1ccc(S(=O)(=O)NCCc2ccccc2)cc1	-	-	-	-	-
CCOC(=O)C1=c2/c(=C/c3ccccc3OC)c(N)c(C#N)n2C(=O)C(c2ccccc2OC)S1 (centres undefined)	.	27	-	3.4	-
Cc1cccn2c(=O)c(C=NCc3ccco3)c(Nc3ccc(Cl)cc3)nc12	.	-	.	23	-
COC(=O)c1sccc1NC(=O)/C=C/c1ccc(Cl)cc1Cl	-	.	-	.	.
COc1ccc2c(c1)O[C@H](c1ccc3c(c1)OCO3)[C@@H](OC(=O)N[C@H](C)C1CCCCC1)C2=O	1.2	.	-	.	.
COc1ccc(C(=O)C(CN2CCCC2)c2ccccc2)cc1 (centres undefined)	1.1	-	2.2	1.2	10.4
Cc1ccc2cc(CN(Cc3ccco3)C(=O)c3cccs3)c(=O)[nH]c2c1	-	-	-	21.0	-
CCC(c1nc2ccccc2c(=O)n1-c1nc2ccccc2s1)N1C(=O)c2ccccc2C1=O (centres undefined)	-	.	-	.	.
COc1ccc(CC(=O)Nc2cccc(-c3nnc(-c4cccc(C)c4)o3)c2)cc1OC	-	3.2	-	-	35
COc1ccc(/C=C/c2nc(-c3ccccc3O)n[nH]2)cc1	-	.	-	.	.
O=C(Nc1ccc(-c2noc(-c3cccs3)n2)cc1)c1cccnc1	-	-	-	10.3	-
Cc1ccc(C2CC(c3cccs3)=NN2C(=O)c2ccc(Br)o2)cc1 (centres undefined)	-	-	-	-	-
CC(Sc1nc(N(C)C)nc(N2CCOCC2)n1)C(=O)Nc1ccccc1 (centres undefined)	-	-	-	31	-
Cc1ccccc1N1C(=O)CN(Cc2sccc2C)C1=S	-	.	-	.	.
CCOC(=O)C1CCCN(C(=O)C2CCN(Cc3nc(-c4ccc(Cl)cc4)oc3C)CC2)C1 (centres undefined)	.	-	.	-	-
CCOC(=O)c1c(C)[nH]c(C(=O)OCC(=O)Nc2ccc(OC)c(Cl)c2)c1C	-	.	-	.	.
COc1ccc2[nH]c3nc(SCc4nnc(-c5ccc(C)cc5)o4)nnc3c2c1	-	-	-	18	-
SMILES	PTEN del growth	HUVEC prolif 384	bCat KO growth	H69AR growth 86K	Fibroblast inh
c1ccc(-n2ncc3c(NCC4CCCO4)ncnc32)cc1 (centres undefined)	-	-	-	-	-
CCCCn1c(NC(=O)C2CCCCC2)nc2ccccc21	-	-	5.2	-	-
Cc1c(Cl)cccc1NC(=O)c1cc(-c2ccccc2O)n[nH]1	-	-	-	-	-
COc1ccc(-n2ccnc2SCC(=O)Nc2ccccc2)cc1	-	-	-	-	-
Cc1oc(-c2ccccc2F)nc1CN1CCC(C(=O)NCCC2=CCCCC2)CC1	-	20	-	-	-
COc1ccc(/C=C/C(=O)CC(O)(c2ccccc2)C(F)(F)F)cc1 (centres undefined)	-	-	-	38	-
COc1cccc(C(=O)Nc2cccc(NC(C)=O)c2)c1	-	-	-	33	.
CCOC(=O)c1c(C)[nH]c(C(=O)Cn2nnc(-c3ccccc3)n2)c1C	-	-	-	-	-
O=C(OCC1OC(n2cnc3c(N(C(=O)c4ccccc4)C(=O)c4ccccc4)ncnc32)C(O)C1F)c1ccccc1 (centres undefined)	-	-	-	2.7	-
COc1ccc(-n2c(SCC(=O)Nc3ccc4c(c3)OCO4)nc3ccccc3c2=O)cc1	-	-	-	-	-
Cn1c(Cc2cccs2)nnc1SCC(=O)N1CCCc2ccccc21	-	-	-	-	-

High-throughput results (PubChem BioAssay)
